This is an account of results in publication PMC6334763 (Archives of biochemistry and biophysics, 2018).

Series [1] addresses T1, Bm-iAANAT3 (Bombyx mori, UniProt D7EZJ9). In words: Steady-state kinetic characterization with Ellman's reagent. It counts as biochemical. As to conditions: for kcat: 300 mM Tris pH 8.0. (In Ellman's method for cholinesterases, released thiocholine reacts with DTNB.)
In series [2] the target is T1, Bm-iAANAT3. As to conditions: cited from earlier work.
In series [3] the target is T1, Bm-iAANAT3. In words: Dead-end and product inhibition analysis. It counts as biochemical. The following applies: for inhibition pattern vs. acetyl-CoA: acetyl-CoA varied, tryptamine fixed; for inhibition pattern vs. tryptamine: tryptamine varied, acetyl-CoA fixed. The procedure, abridged: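 Same Ni-purified Bm-iAANAT3. Initial velocities were measured at several fixed inhibitor levels: oleoyl-CoA at 0, 250 and 500 nM; tyrosol at 0, 150 and 300 μM. In one series, tryptamine was held at 100 μM while acetyl-CoA was varied at 10, 25, 50 and 100 μM. In the other, acetyl-CoA was held at 100 μM while tryptamine was varied at 50, 100, 150 and 300 μM.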

For series [4], the target named is T2, E27A mutant of Bm-iAANAT3 (Bombyx mori, UniProt D7EZJ9, E27A).
T2 sequence (D7EZJ9 1-213 E27A): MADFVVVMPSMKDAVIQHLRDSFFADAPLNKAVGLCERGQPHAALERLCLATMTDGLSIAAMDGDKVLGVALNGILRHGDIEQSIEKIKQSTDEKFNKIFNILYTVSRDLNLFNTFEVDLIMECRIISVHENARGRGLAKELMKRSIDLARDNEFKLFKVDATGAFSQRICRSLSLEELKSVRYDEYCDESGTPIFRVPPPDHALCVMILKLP
In words: Steady-state kinetic constants of the E27A mutant. It counts as biochemical. As to conditions: E27A mutant compared with wild-type Bm-iAANAT3.

For series [5], the target named is T1, Bm-iAANAT3. In words: Activity-based substrate screening. In kind it is biochemical. The following applies: rate of CoA-SH release above enzyme-independent acyl-CoA hydrolysis. The procedure, abridged:
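Enzyme: Bm-iAANAT3 expressed from pET28a in E. coli BL-21(DE3), induced with 1.0 mM IPTG for 4 h at 37°C, and Ni-chelate purified. Acetyl-CoA or oleoyl-CoA at 500 μM was tested separately against pooled amines, each at 20 mM or 60 mM, in 300 mM Tris pH 8.0 with 150 μM DTNB. Initial rates came from CoA release at 412 nm (ε₄₁₂ = 13,600 M⁻¹ cm⁻¹), minus background thioester hydrolysis.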

Substrate in series [6]: NCCc1c[nH]c2ccccc12
In words: Steady-state kinetic constants of the E27A mutant. In kind it is biochemical, Bombyx mori. The following applies: other: E27A mutant; named substrate varied; pH 8.0.

Substrate in series [7]: CC(=O)SCCNC(=O)CCNC(=O)[C@H](O)C(C)(C)COP(=O)(O)OP(=O)(O)OC[C@H]1O[C@@H](n2cnc3c(N)ncnc32)[C@H](O)[C@@H]1OP(=O)(O)O
In words: Steady-state kinetic constants of the E27A mutant. It counts as biochemical, Bombyx mori. As to conditions: other: E27A mutant; named substrate varied; pH 8.0.

Setting [8] is: acyl-CoA substrate varied, 8.0 mM tryptamine, 22°C.
Setting [9] is: binding to free Bm-iAANAT3, ITC and/or NMR.
[10] abbreviates: amine substrate varied, 500 μM acetyl-CoA, 22°C.
Setting [11] is: amine substrate varied, 500 μM acetyl-CoA, 22°C, 300 mM Tris pH 8.0, 150 μM DTNB.

Where two headings read alike, the source gives them in different places.

With `CCCC(=O)SCCNC(=O)CCNC(=O)[C@H](O)C(C)(C)COP(=O)(O)OP(=O)(O)OC[C@H]1O[C@@H](n2cnc3c(N)ncnc32)[C@H](O)[C@@H]1OP(=O)(O)O` [Butyryl, buytryl-CoA], the kcat in series [1] (setting [8]) was 4.0 ± 0.04 s⁻¹.

Regarding `CC(C)(COP(=O)(O)OP(=O)(O)OC[C@H]1O[C@@H](n2cnc3c(N)ncnc32)[C@H](O)[C@@H]1OP(=O)(O)O)[C@@H](O)C(=O)NCCC(=O)NCCS` [CoA-SH], in series [2] (setting [9]), the equilibrium dissociation constant (Kd) (usually the concentration at which binding is half-saturated) is 30 ± 1 µM.

As to `NCCc1ccc(O)c(O)c1` [Dopamine], the kcat in series [1] (setting [10]) is 55 ± 1.1 s⁻¹. Besides, the Km (in general, the substrate concentration at which the rate is half of its maximum) in series [1] (setting [11]) amounted to 0.33 ± 0.023 mM.

`NCCc1c[nH]cn1` [Histamine]: the kcat in series [1] (setting [10]) was 33 ± 0.68 s⁻¹. In addition, the Km in series [1] (setting [11]) is 1.7 ± 0.098 mM; in series [1] (amine substrate, as given in the text in mM, 500 μM acetyl-CoA), 1.7 ± 0.1 mM.

For the molecule `CC(=O)NCCc1c[nH]c2ccccc12` [N-acetyltryptamine], in series [3], the “inhibition pattern vs. acetyl-CoA” value is given as “competitive” and the “inhibition pattern vs. tryptamine” value is “noncompetitive”. The “effect of added CoA-SH on binding” value in series [2] (addition of CoA-SH) was “not affected”. The “effect of added acetyl-CoA on binding” value in series [2] (addition of acetyl-CoA) was “eliminated”. Moreover, in series [2] (setting [9]), the Kd was 12 ± 3 µM.

Turning to `NC[C@H](O)c1ccc(O)c(O)c1` [Norepinephrine], the kcat in series [1] (setting [10]) amounted to 5.3 ± 0.07 s⁻¹. Besides, in series [1] (setting [11]), the Km was determined as 0.14 ± 0.0086 mM.

For the molecule `NCCc1c[nH]c2ccccc12` [Tryptamine], the “fold increase in Km, E27A mutant vs wild-type” value in series [4] is recorded as 100 fold. The Kd in series [2] (setting [9]) is 220 ± 8 µM.

With `NCCc1ccc(O)cc1` [Tyramine], the kcat in series [1] (setting [10]) stood at 27 ± 0.6 s⁻¹. For the same molecule, the Km in series [1] (setting [11]) was 0.063 ± 0.0067 mM.

As to `CC(=O)SCCNC(=O)CCNC(=O)[C@H](O)C(C)(C)COP(=O)(O)OP(=O)(O)OC[C@H]1O[C@@H](n2cnc3c(N)ncnc32)[C@H](O)[C@@H]1OP(=O)(O)O` [acetyl-CoA], the kcat in series [1] (setting [8]) is 64 ± 0.7 s⁻¹. Also, the Kd in series [2] (setting [9]) was 0.7 µM.

`CCCCCCCCCC(=O)SCCNC(=O)CCNC(=O)[C@H](O)C(C)(C)COP(=O)(O)OP(=O)(O)OC[C@H]1O[C@@H](n2cnc3c(N)ncnc32)[C@H](O)[C@@H]1OP(=O)(O)O` [decanoyl-CoA]: the kcat in series [1] (setting [8]) came to 0.05 ± 0.004 s⁻¹.

For the molecule `CCCCCC(=O)SCCNC(=O)CCNC(=O)C(O)C(C)(C)COP(=O)(O)OP(=O)(O)OC[C@H]1O[C@@H](n2cnc3c(N)ncnc32)[C@H](O)[C@@H]1OP(=O)(O)O` (stereo partly shown) [hexanoyl-CoA], in series [1] (setting [8]), the kcat worked out at 1.3 ± 0.01 s⁻¹.

As to `CC(C)(COP(=O)(O)OP(=O)(O)OC[C@H]1O[C@@H](n2cnc3c(N)ncnc32)[C@H](O)[C@@H]1OP(=O)(O)O)[C@@H](O)C(=O)NCCC(=O)NCCSC(=O)CC(=O)O` [malonyl-CoA], the “substrate activity as acyl-CoA donor” value in series [5] is recorded as “is a substrate”. The kcat in series [1] (setting [8]) turned out to be 13 ± 1.5 s⁻¹. Further, in series [1] (acyl-CoA substrates, 8.0 mM tryptamine), the “fold lower (kcat/Km) than (kcat/Km) of decanoyl-CoA” value is ~ 6 fold.

For the molecule `CCCCCCCC(=O)SCCNC(=O)CCNC(=O)[C@H](O)C(C)(C)COP(=O)(O)OP(=O)(O)OC[C@H]1O[C@@H](n2cnc3c(N)ncnc32)[C@H](O)[C@@H]1OP(=O)(O)O` [octanoyl-CoA], the kcat in series [1] (setting [8]) amounted to 0.36 ± 0.005 s⁻¹.

Turning to `CCCCCCCC/C=C\CCCCCCCC(=O)SCCNC(=O)CCNC(=O)[C@H](O)C(C)(C)COP(=O)(O)OP(=O)(O)OC[C@H]1O[C@@H](n2cnc3c(N)ncnc32)[C@H](O)[C@@H]1OP(=O)(O)O` [oleoyl-CoA], the “substrate activity as acyl-CoA donor” value in series [5] was “no initial velocity increase”. For the same molecule, in series [3], the “inhibition pattern vs. acetyl-CoA” value is listed as “competitive” and the “inhibition pattern vs. tryptamine” value was “noncompetitive”. For the same molecule, the Ki (commonly the dissociation constant of the complex between target and ligand, obtained from inhibition or displacement) in series [3] (read-out: Ki,s, competitive vs. acetyl-CoA (varied), tryptamine fixed at 100 μM) amounted to 0.22 ± 0.02 µM.

Consider `OCCc1c[nH]c2ccccc12` [tryptophol], for which the Kd in series [2] (setting [9]) was 230 ± 12 µM; in series [2] (in the presence of acetyl-CoA), 50 ± 2 µM.

In series [3] (Ki,i, uncompetitive vs. acetyl-CoA (varied), tryptamine fixed at 100 μM), `OCCc1ccc(O)cc1` [tyrosol] showed a Ki of 230 ± 10 µM. Further, the Ki in series [3] (Ki,s, competitive vs. tryptamine (varied), acetyl-CoA fixed at 100 μM) was found to be 90 ± 10 µM. Also, in series [3], the “inhibition pattern vs. acetyl-CoA” value is on record as “uncompetitive” and the “inhibition pattern vs. tryptamine” value is “competitive”.

B1: E27A mutant of Bm-iAANAT3 (Bombyx mori; E27A) (protein)
chain: MADFVVVMPSMKDAVIQHLRDSFFADAPLNKAVGLCERGQPHAALERLCLATMTDGLSIAAMDGDKVLGVALNGILRHGDIEQSIEKIKQSTDEKFNKIFNILYTVSRDLNLFNTFEVDLIMECRIISVHENARGRGLAKELMKRSIDLARDNEFKLFKVDATGAFSQRICRSLSLEELKSVRYDEYCDESGTPIFRVPPPDHALCVMILKLP
On to B1, for which, in series [6], the Km was found to be 9.4 ± 0.99 mM and the kcat is 8.0 ± 0.3 × 10 s^−1. Further, in series [7], the Km was 20 ± 2.2 µM and the kcat is listed as 4.0 ± 0.09 × 10^−2 s^−1.
